Assay type in all cases: functional
The species named for assay [1] is Rattus norvegicus. The experiment in a line: Effective dose causing a homovanillic acid (HVA) concentration three fold the control level in rat striatum. In outline: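 Male albino Wistar rats (180-250 g) received drug i.p. in 0.9% NaCl with a little ascorbic acid, made fresh and kept from light. Controls got saline-ascorbic acid. Rats were decapitated 2 h later and the corpus striatum dissected. HVA was read fluorometrically as the mean of left and right striata. Four to six doses, 3-6 rats each; threefold-HVA dose taken from log dose-response curves.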

Assay [2] deals with Rattus norvegicus. The experiment in a line: Tested for neuroleptic activity by measuring the increase in homovanillic acid (HVA) level in rat tuberculum olfactorium at dosage of 20 umol/kg. In outline: (§1)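 Freshly made in 0.9% NaCl with a little ascorbic acid and kept from light, given ip to male Wistar rats (180-250 g); controls got saline-ascorbic acid. Rats decapitated 2 h post-dose and the brain region dissected. HVA was measured by a semiautomatic fluorometric method and expressed as % of control levels. 3-6 rats per dose.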

Assay [3] relates to Rattus norvegicus. As to the kind of experiment: Tested for neuroleptic activity by measuring the increase in homovanillic acid (HVA) level in rat tuberculum olfactorium at dosage of 30 umol/kg. The method, boiled down:
as §1

The test system of assay [4] is Rattus norvegicus. As to the kind of experiment: Tested for neuroleptic activity by measuring the increase in homovanillic acid (HVA) level in rat tuberculum olfactorium at dosage of 10 umol/kg. In outline:
as §1

The subject of assay [5] is Rattus norvegicus. As to the kind of experiment: Tested for neuroleptic activity by measuring the increase in homovanillic acid (HVA) level in rat corpus striatum at dosage of 30 umol/kg. In outline: (§2)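 Wistar male rats (180-250 g) were dosed i.p. at the stated level in fresh, light-protected 0.9% NaCl with a little ascorbic acid; controls received saline-ascorbic acid. They were decapitated at 2 h and the corpus striatum removed. HVA was assayed by a semiautomatic fluorometric method, averaging both striata, with 3-6 rats per dose. Values are expressed as % of control HVA.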

Assay [6] relates to Rattus norvegicus. The experiment in a line: Tested for neuroleptic activity by measuring the increase in homovanillic acid (HVA) level in rat nucleus accumbens at dosage of 20 umol/kg.
The test system of assay [7] is Rattus norvegicus. The experiment in a line: Tested for neuroleptic activity by measuring the increase in homovanillic acid (HVA) level in rat nucleus accumbens at dosage of 50 umol/kg.
Assay [8] has as its system Rattus norvegicus. The experiment in a line: Tested for neuroleptic activity by measuring the increase in homovanillic acid (HVA) level in rat corpus striatum at dosage of 10 umol/kg. In outline: as §2
Assay [9] concerns Rattus norvegicus. The experiment in a line: Tested for neuroleptic activity by measuring the increase in homovanillic acid (HVA) level in rat corpus striatum at dosage of 20 umol/kg. In outline: as §2
Assay [10] has as its system Rattus norvegicus. The experiment in a line: Tested for neuroleptic activity by measuring the increase in homovanillic acid (HVA) level in rat nucleus accumbens at dosage of 10 umol/kg.
In assay [11] the test system is Rattus norvegicus. The experiment in a line: Tested for neuroleptic activity by measuring the increase in homovanillic acid (HVA) level in rat corpus striatum at dosage of 50 umol/kg. In outline:
as §2

Assay [12] relates to Rattus norvegicus. The experiment in a line: Tested for neuroleptic activity by measuring the increase in homovanillic acid (HVA) level in rat tuberculum olfactorium at dosage of 50 umol/kg. The method, boiled down:
as §1

Assay [13] relates to Rattus norvegicus. As to the kind of experiment: Tested for neuroleptic activity by measuring the increase in homovanillic acid (HVA) level in rat nucleus accumbens at dosage of 30 umol/kg.
In assay [14] the test system is Rattus norvegicus. As to the kind of experiment: Tested for neuroleptic activity by measuring the increase in homovanillic acid (HVA) level in rat corpus striatum at dosage of 75 umol/kg. In outline:
as §2

In assay [15] the test system is Rattus norvegicus. The experiment in a line: Tested for neuroleptic activity by measuring the increase in homovanillic acid (HVA) level in rat tuberculum olfactorium at dosage of 75 umol/kg. The method, boiled down:
as §1

Assay [16] has as its system Rattus norvegicus. As to the kind of experiment: Tested for neuroleptic activity by measuring the increase in homovanillic acid (HVA) level in rat nucleus accumbens at dosage of 15 umol/kg. In outline:
as §1

The test system of assay [17] is Rattus norvegicus. The experiment in a line: Tested for neuroleptic activity by measuring the increase in homovanillic acid (HVA) level in rat corpus striatum at dosage of 15 umol/kg. In outline:
as §2

For assay [18], the system named is Rattus norvegicus. The experiment in a line: Tested for neuroleptic activity by measuring the increase in homovanillic acid (HVA) level in rat nucleus accumbens at dosage of 75 umol/kg.
Assay [19] has as its system Rattus norvegicus. The experiment in a line: Tested for neuroleptic activity by measuring the increase in homovanillic acid (HVA) level in rat corpus striatum at dosage of 25 umol/kg. In outline:
as §2

The subject of assay [20] is Rattus norvegicus. As to the kind of experiment: Tested for neuroleptic activity by measuring the increase in homovanillic acid (HVA) level in rat tuberculum olfactorium at dosage of 25 umol/kg. The method, boiled down: as §1
The subject of assay [21] is Rattus norvegicus. The experiment in a line: Tested for neuroleptic activity by measuring the increase in homovanillic acid (HVA) level in rat nucleus accumbens at dosage of 25 umol/kg.
For assay [22], the system named is Rattus norvegicus. As to the kind of experiment: Tested for neuroleptic activity by measuring the increase in homovanillic acid (HVA) level in rat tuberculum olfactorium at dosage of 15 umol/kg. In outline:
as §1

The subject of assay [23] is Rattus norvegicus. The experiment in a line: Tested for neuroleptic activity by measuring the increase in homovanillic acid (HVA) level in rat nucleus accumbens at dosage of 5 umol/kg.
The subject of assay [24] is Rattus norvegicus. The experiment in a line: Tested for neuroleptic activity by measuring the increase in homovanillic acid (HVA) level in rat tuberculum olfactorium at dosage of 5 umol/kg. In outline: as §1
The test system of assay [25] is Rattus norvegicus. As to the kind of experiment: Tested for neuroleptic activity by measuring the increase in homovanillic acid (HVA) level in rat corpus striatum at dosage of 5 umol/kg. In outline: as §2

Molecules are shown by their SMILES.

`CN(C)CCCN1c2cscc2Sc2ccc(Cl)cc21` showed an ED300 in [1] of 19.2 µM/kg.
The same measure, in the same setting: in the case of `Cl.OCCN1CCN(CCCN2c3cscc3Sc3ccc(C(F)(F)F)cc32)CC1` it was 0.54 µM/kg.
Regarding `CN(C)CCCN1c2cc(C(F)(F)F)ccc2Sc2sccc21`, the HVA control came out at 240% in assay [2]; 280% in [3]; 180% in assay [4]; 430% in assay [5]; 350% in assay [6]; 510% in [7]. Further, the HVA control in [8] came to 320%; in assay [9], 410%; in assay [10] it was 250%; in assay [11], 510%; in assay [12], 300%; in assay [13], 360%. For the same compound, the ED300 in assay [1] is 6.1 µM/kg.
`Cl.OCCN1CCN(CCCN2c3ccccc3Sc3sccc32)CC1`: the ED300 in assay [1] came out at 18.9 µM/kg.
The compound `Cl.OCCN1CCN(CCCN2c3ccccc3Sc3cscc32)CC1` gave an ED300 in assay [1] of 13.7 µM/kg.
For `Cl.OCCN1CCN(CCCN2c3cc(C(F)(F)F)ccc3Sc3sccc32)CC1`, the ED300 in [1] is 0.75 µM/kg.
For the compound `CN(C)CCCN1c2cc(Cl)ccc2Sc2ccsc21`, the ED300 in [1] is 350 µM/kg.
For `CN(C)CCCN1c2cc(C(F)(F)F)ccc2Sc2ccsc21`, the HVA control is recorded as 440% in [14]; 200% in [15]; 100% in assay [16]; 180% in [7]; 130% in assay [17]; 310% in assay [11]. Also, the HVA control in assay [12] is listed as 150%; in assay [18], 375%. This compound also returned an ED300 in [1] of 30.1 µM/kg.
For `CN(C)CCCN1c2cc(Cl)ccc2Sc2sccc21`, in assay [1], the ED300 was found to be 36 µM/kg.
In assay [1], `Cl.OCCN1CCN(CCCN2c3cc(Cl)ccc3Sc3ccsc32)CC1` registered an ED300 of 20.5 µM/kg.
In the case of `Cl.OCCN1CCN(CCCN2c3cc(Cl)ccc3Sc3sccc32)CC1`, the ED300 in assay [1] is 3.27 µM/kg.
For `CN(C)CCCN1c2ccccc2Sc2sccc21`, the ED300 in [1] stood at 480 µM/kg.
Same read-out and setting: for `Cl.OCCN1CCN(CCCN2c3cc(C(F)(F)F)ccc3Sc3ccsc32)CC1` the value was 4 µM/kg; for `CN(C)CCCN1c2ccccc2Sc2cscc21`, 460 µM/kg.
Turning to `Cl.OCCN1CCN(CCCN2c3cscc3Sc3ccc(Cl)cc32)CC1`, in assay [1], the ED300 was determined as 1.5 µM/kg.
For the compound `CN(C)CCCN1c2cscc2Sc2ccc(C(F)(F)F)cc21`, the HVA control turned out to be 445% in assay [19]; 270% in assay [20]; 390% in assay [21]; 160% in [4]; 260% in assay [16]; 340% in assay [17]. In addition, the HVA control came out at 210% in [22]; 125% in [23]; 100% in assay [24]; 310% in [8]; 185% in assay [10]; 140% in [25]. This compound registered an ED300 in [1] of 9.2 µM/kg.

For the origin of these results see ChEMBL document CHEMBL1121628, “Synthesis of isomeric thienobenzothiazines and their effect on dopamine metabolism in rat brain” (1980).
